Assay results reported in ChEMBL document CHEMBL2390928.
Calls of active or inactive are those of the source. The calls are words filed in the database; no cut-off is given here.

Key:
MDA-MB-468 = experiment: Growth inhibition of human MDA-MB-468 cells; assay type: functional
HL-60(TB) = experiment: Growth inhibition of human HL-60(TB) cells; assay type: functional
KM12 = experiment: Growth inhibition of human KM12 cells; assay type: functional
SNB-19 = experiment: Growth inhibition of human SNB19 cells; assay type: functional
HeLa [1] = experiment: Cytotoxicity against human HeLa cells assessed as growth inhibition after 48 hrs by SRB assay; assay type: functional, cell-based
MDA-MB-231 = experiment: Growth inhibition of human MDA-MB-231 cells; assay type: functional
SW-620 = experiment: Growth inhibition of human SW620 cells; assay type: functional
SK-MEL-5 = experiment: Growth inhibition of human SK-MEL-5 cells; assay type: functional
Hs-578T = experiment: Growth inhibition of human Hs578T cells; assay type: functional
NCI-H322M = experiment: Growth inhibition of human NCI-H322M cells; assay type: functional
COLO 205 = experiment: Growth inhibition of human COLO205 cells; assay type: functional
SF-268 = experiment: Growth inhibition of human SF268 cells; assay type: functional
SK-MEL-28 = experiment: Growth inhibition of human SK-MEL-28 cells; assay type: functional
HCT-116 = experiment: Growth inhibition of human HCT116 cells; assay type: functional
MCF7 = experiment: Growth inhibition of human MCF7 cells; assay type: functional
HOP-62 = experiment: Growth inhibition of human HOP62 cells; assay type: functional
[2] = Growth inhibition of human NCI-ADR-RES cells; assay type: functional
SF-539 = experiment: Growth inhibition of human SF539 cells; assay type: functional
HCT-15 = experiment: Growth inhibition of human HCT15 cells; assay type: functional
[3] = Growth inhibition of human HCC2998 cells; assay type: functional; conditions: HCC 2998
TK-10 = experiment: Growth inhibition of human TK10 cells; assay type: functional
HOP-92 = experiment: Growth inhibition of human HOP92 cells; assay type: functional
OVCAR-4 = experiment: Growth inhibition of human OVCAR4 cells; assay type: functional
SN12C = experiment: Growth inhibition of human SN12C cells; assay type: functional
SK-OV-3 [4] = experiment: Growth inhibition of human SKOV3 cells; assay type: functional
A549 = experiment: Growth inhibition of human A549 cells; assay type: functional
NCI-H23 = experiment: Growth inhibition of human NCI-H23 cells; assay type: functional
BT-549 = experiment: Growth inhibition of human BT549 cells; assay type: functional
MDA-MB-435 [5] = experiment: Growth inhibition of human MDA-MB-435 cells; assay type: functional
DU-145 = experiment: Growth inhibition of human DU145 cells; assay type: functional
HT-29 = experiment: Growth inhibition of human HT-29 cells; assay type: functional
UACC-62 = experiment: Growth inhibition of human UACC62 cells; assay type: functional
RPMI-8226 = experiment: Growth inhibition of human RPMI8226 cells; assay type: functional
RXF 393 = experiment: Growth inhibition of human RXF393 cells; assay type: functional
SNB-75 = experiment: Growth inhibition of human SNB75 cells; assay type: functional
U-251 = experiment: Growth inhibition of human U251 cells; assay type: functional
PC-3 = experiment: Growth inhibition of human PC3 cells; assay type: functional
MDA-MB-435 [6] = experiment: Cytotoxicity against human MDA-MB-435 cells assessed as growth inhibition after 48 hrs by SRB assay; assay type: functional, cell-based; conditions: MDA-MB-435, 48 h
K562 = experiment: Growth inhibition of human K562 cells; assay type: functional
CCRF-CEM = experiment: Growth inhibition of human CCRF-CEM cells; assay type: functional
SR = experiment: Growth inhibition of human SR cells; assay type: functional
OVCAR-8 = experiment: Growth inhibition of human OVCAR8 cells; assay type: functional
MDA-MB-435 [7] = experiment: Cell cycle arrest in human MDA-MB-435 cells assessed as increase in accumulation at G2/M phase at 44.1 to 73.5 nM after 18 hrs by FACS flow cytometric analysis; assay type: functional, cell-based
Procedure, shortened: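 Cells harvested, stained with Krishan's reagent (propidium iodide), analysed by flow cytometry; propidium iodide intensity plotted against event count to give cell cycle distribution.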

786-0 = experiment: Growth inhibition of human 786-0 cells; assay type: functional
SK-OV-3 [8] = experiment: Cytotoxicity against human SKOV3 cells assessed as growth inhibition after 48 hrs by SRB assay; assay type: functional, cell-based; conditions: SK-OV-3, 48 h
A498 = experiment: Growth inhibition of human A498 cells; assay type: functional
NCI-H226 = experiment: Growth inhibition of human NCI-H226 cells; assay type: functional
[9] = Induction of interphase microtubule depolymerization in rat A10 cells after 18 to 24 hrs by indirect immunofluorescence assay; assay type: cell-based
Procedure, shortened: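 Rat aortic smooth muscle A-10 cells are treated for 18 h, fixed in cold methanol, and stained for microtubules with a β-tubulin antibody by indirect immunofluorescence. […] It is computed per experiment over a wide concentration range, from at least 3 independent experiments, and reported as mean ± SD.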

OVCAR-5 = experiment: Growth inhibition of human OVCAR5 cells; assay type: functional
SK-MEL-2 = experiment: Growth inhibition of human SK-MEL-2 cells; assay type: functional
NCI-H522 = experiment: Growth inhibition of human NCI-H522 cells; assay type: functional
ACHN = experiment: Growth inhibition of human ACHN cells; assay type: functional
SF-295 = experiment: Growth inhibition of human SF295 cells; assay type: functional
Bos taurus = species: Bos taurus; experiment: Displacement of [3H]-colchicine from bovine brain tubulin at 5 uM after 10 mins relative to control
Procedure, shortened: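 Electrophoretically homogeneous bovine brain tubulin, 1.0 µM, incubated 10 min at 37 °C with 5.0 µM [3H]colchicine and 5.0 µM inhibitor; colchicine binding inhibition expressed as percent ± SD.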

LOX IMVI = experiment: Growth inhibition of human LOXIMVI cells; assay type: functional
Malme-3M = experiment: Growth inhibition of human MALME-3M cells; assay type: functional
UO-31 = experiment: Growth inhibition of human UO31 cells; assay type: functional
MOLT-4 = experiment: Growth inhibition of human MOLT4 cells; assay type: functional
[10] = Inhibition of bovine brain tubulin assembly after 20 mins by spectrophotometric analysis; parameters: species or system Bos taurus
Procedure, shortened: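 Electrophoretically homogeneous bovine brain tubulin is used at 10 µM (1.0 mg/mL) with varying inhibitor concentrations. After 15 min preincubation at 30 °C, 0.4 mM GTP is added.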

[11] = Growth inhibition of human EKVX cells; assay type: functional
OVCAR-3 = experiment: Growth inhibition of human OVCAR3 cells; assay type: functional
M14 = experiment: Growth inhibition of human M14 cells; assay type: functional
NCI-H460 = experiment: Growth inhibition of human NCI-H460 cells; assay type: functional
[12] = Ratio of EC50 for induction of microtubule depolymerization in rat A10 cells to IC50 for human MDA-MB-435 cells
Procedure, shortened: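 This ratio divides the A-10 EC50 by the MDA-MB-435 melanoma IC50. […] The IC50 is from the sulforhodamine B proliferation assay, 3–5 independent experiments.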

SK-OV-3 [13] = experiment: Resistance ratio of IC50 for human SKOV3 cells expressing MDR1 to IC50 for human SKOV3 cells; assay type: functional
Procedure, shortened: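 Relative resistance (Rr) is the IC50 in Pgp-expressing SK-OV-3 MDR-1-6/6 cells divided by the IC50 in parental SK-OV-3 cells.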

HeLa [14] = experiment: Resistance ratio of IC50 for human HeLa cells expressing beta-3 tubulin to IC50 for human HeLa cells; assay type: functional
Procedure, shortened: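 HeLa WT βIII cells are HeLa cells transfected with the βIII-tubulin gene. IC50 in this line and in parental HeLa is taken from the sulforhodamine B assay (3–5 independent experiments). Rr is the βIII-line IC50 divided by the parental HeLa IC50.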

## COc1ccc(N(C)c2nc(N)nc3[nH]c4ccccc4c23)cc1
MDA-MB-468
  GI50: 26.9 nM
HL-60(TB)
  GI50: 32.2 nM
KM12
  GI50: 13.2 nM
SNB-19
  GI50: 50.9 nM
HeLa [1]
  IC50: 21.3 nM
MDA-MB-231
  GI50: 64.6 nM
SW-620
  GI50: 19 nM
SK-MEL-5
  GI50: 32.3 nM
Hs-578T
  GI50: 11.5 nM
NCI-H322M
  GI50: 64.2 nM
COLO 205
  GI50: 25.8 nM
SF-268
  GI50: 37.7 nM
SK-MEL-28
  GI50: < 10 nM
HCT-116
  GI50: 29.8 nM
MCF7
  GI50: 16.4 nM
HOP-62
  GI50: 40 nM
[2]
  GI50: 11.5 nM
SF-539
  GI50: 24.2 nM
HCT-15
  GI50: 26.1 nM
[3]
  GI50: 23.6 nM
TK-10
  GI50: 56.2 nM
HOP-92
  GI50: 242 nM
OVCAR-4
  GI50: 52.7 nM
SN12C
  GI50: 80.1 nM
SK-OV-3 [4]
  GI50: 29.9 nM
A549
  GI50: 36.4 nM
NCI-H23
  GI50: 31.8 nM
BT-549
  GI50: 94.5 nM
MDA-MB-435 [5]
  GI50: < 10 nM
DU-145
  GI50: 31.4 nM
HT-29
  GI50: 31 nM
UACC-62
  GI50: 27 nM
RPMI-8226
  GI50: 41.1 nM
RXF 393
  GI50: 16.9 nM
SNB-75
  GI50: 12.7 nM
U-251
  GI50: 37.3 nM
PC-3
  GI50: 44.3 nM
MDA-MB-435 [6]
  IC50: 14.7 nM
K562
  GI50: < 10 nM
CCRF-CEM
  GI50: 41.1 nM
SR
  GI50: < 10 nM
OVCAR-8
  GI50: 42.3 nM
MDA-MB-435 [7]
  Activity: Active
786-0
  GI50: 49 nM
SK-OV-3 [8]
  IC50: 27.6 nM
A498
  GI50: 15.8 nM
NCI-H226
  GI50: 133 nM
[9]
  EC50: 105 nM
OVCAR-5
  GI50: 51.2 nM
SK-MEL-2
  GI50: 19.7 nM
NCI-H522
  GI50: < 10 nM
ACHN
  GI50: 89.6 nM
SF-295
  GI50: 26 nM
Bos taurus
  inhibition: 84%
LOX IMVI
  GI50: 68.4 nM
Malme-3M
  GI50: 304 nM
UO-31
  GI50: 53.7 nM
MOLT-4
  GI50: 47.7 nM
[10]
  IC50: 1400 nM
[11]
  GI50: 16.7 nM
OVCAR-3
  GI50: 12.9 nM
M14
  GI50: 16.6 nM
NCI-H460
  GI50: 30 nM

## COc1ccc(/C=C\c2cc(OC)c(OC)c(OC)c2)cc1O [COMBRETASTATIN A4]
HeLa [1]
  IC50: 4.7 nM
SK-OV-3 [8]
  IC50: 9.7 nM
[9]
  EC50: 13 nM

## CCOc1ccc(N(C)c2nc(N)nc3[nH]c4ccccc4c23)cc1
HeLa [1]
  IC50: 23.1 nM
[12]
  Ratio: 6.5
SK-OV-3 [13]
  Ratio IC50: 1.3
MDA-MB-435 [6]
  IC50: 14.4 nM
SK-OV-3 [8]
  IC50: 23 nM
HeLa [14]
  Ratio IC50: 0.8
[9]
  EC50: 83 nM
Bos taurus
  inhibition: 82%
[10]
  IC50: 1700 nM

## CCN(c1ccc(OC)cc1)c1nc(N)nc2[nH]c3ccccc3c12
HeLa [1]
  IC50: 32.8 nM
[12]
  Ratio: 8.4
SK-OV-3 [13]
  Ratio IC50: 1.4
MDA-MB-435 [6]
  IC50: 23.5 nM
SK-OV-3 [8]
  IC50: 53 nM
HeLa [14]
  Ratio IC50: 1.4
[9]
  EC50: 198 nM
Bos taurus
  inhibition: 76%
[10]
  IC50: 1700 nM

## COc1ccc(N(C)c2nc(C)nc3[nH]ccc23)cc1
Bos taurus
  inhibition: 70%
[10]
  IC50: 2600 nM

## CC(=O)O[C@H]1C(=O)[C@@]2(C)[C@H]([C@H](OC(=O)c3ccccc3)[C@]3(O)C[C@H](OC(=O)[C@H](O)[C@@H](NC(=O)c4ccccc4)c4ccccc4)C(C)=C1C3(C)C)[C@]1(OC(C)=O)CO[C@@H]1C[C@@H]2O [PACLITAXEL]
SK-OV-3 [8]
  IC50: 4.4 nM
